Experimental data from different studies.
Compare with care: the assays were run in different laboratories.
Target: Interleukin-1 receptor-associated kinase 4 (IRAK4, Homo sapiens, UniProt Q9NWZ3)

SMILES	read-out	mode	method	tested at	measurement	value
c1ccc(N2CCN(Cc3nc4ccccc4[nH]3)CC2)nc1	binding		competition with immobilised ligand	1 µM	remaining binding	100%
CNC(=O)c1cc(Oc2ccc(NC(=O)Nc3ccc(Cl)c(C(F)(F)F)c3)cc2)ccn1	cell-free assay			0.5 µM	remaining signal	99.6%
Cc1sc(C(=O)NC2COC2)cc1-n1cc(NC(=O)Nc2c(F)cccc2Cl)cn1	enzyme activity	inhibitor		10 µM	remaining activity	103%
CCCS(=O)(=O)Nc1ccc(F)c(C(=O)c2c[nH]c3ncc(-c4ccc(Cl)cc4)cc23)c1F	enzyme activity	inhibitor		1 µM	inhibition	< 10%
COc1cc(Cl)c(C(=O)N[C@@H](CN[C@H]2CC[C@@H](N)CC2)Cc2ccc(C#N)cc2)cc1-c1ccc(CN[C@H](C)c2ccc(C)cc2)o1	enzyme activity	inhibitor		1 µM	remaining activity	89%
CC(C)(C)c1nc2c(s1)c1nc(N)ncc1c1ccc(NS(=O)(=O)c3c(F)cccc3F)c(F)c12	enzyme activity	inhibitor	radiometric	1 µM	remaining activity	90%
O=C(Nc1cnn(-c2csc(C(=O)NC3COC3)c2)c1)Nc1ccccc1Cl	enzyme activity	inhibitor		5 µM	remaining activity	92.1%
N#CC1(c2ccccn2)CCN(Cc2cc(C(=O)N3CCCC3)c(=O)n3ccccc23)CC1	cell-free assay		competition with immobilised ligand	1 µM	remaining binding	100%
Oc1cccc(-c2nc(N3CCOCC3)c3oc4ncccc4c3n2)c1	cell-free assay			0.5 µM	remaining signal	104%
FC(F)c1nc2ccccc2n1-c1nc(N2CCOCC2)nc(N2CCOCC2)n1	enzyme activity	inhibitor		10 µM	remaining activity	102%
C=CC(=O)Nc1cc(Nc2nccc(Nc3cc(Cl)c(F)cc3C(C)(C)O)n2)c(OC)cc1N1CC[C@@H](N(C)C)C1	enzyme activity	inhibitor		1 µM	inhibition	24%
CC(C)(O)[C@H]1CC[C@H](Nc2ccc3ncc(-c4cccc(C(F)(F)F)c4)n3n2)CC1	enzyme activity	inhibitor		1 µM	remaining activity	64.2%
CCN(CC)CCNC(=O)c1c(C)[nH]c(/C=C2\C(=O)Nc3ccc(F)cc32)c1C	enzyme activity	inhibitor		0.3 µM	inhibition	28%
CNC(=O)c1ccc(Nc2ncc(C(F)(F)F)c(NCc3nccnc3N(C)S(C)(=O)=O)n2)cc1	cell-free assay		competition with immobilised ligand	0.1 µM	remaining binding	92%
COc1cc2c(Nc3ccc(Br)cc3F)ncnc2cc1OCC1CCN(C)CC1	cell-free assay			0.5 µM	remaining signal	35.3%
N#Cc1ccc(Nc2ccc3[nH]c(=O)[nH]c3c2)c(Cl)c1	cell-free assay		competition with immobilised ligand	1 µM	remaining binding	100%
O=C(CSc1nc2nccnc2c(=O)n1CCc1ccccc1)Nc1nccs1	enzyme activity	inhibitor		10 µM	inhibition	10%
CSc1nc(C)c(-c2ccnc(Nc3ccc(N4CCOCC4)cc3)c2)[nH]1	enzyme activity	inhibitor		10 µM	inhibition	45.8%
CO[C@@H](C)c1c(Nc2ccc([C@H](N(C)C(=O)C3CCS(=O)(=O)CC3)C(F)(F)F)cc2)cnc2cc(Cl)nn12	cell-free assay		competition with immobilised ligand	1 µM	remaining binding	88%
CN(C)C1CCN(CC#Cc2nn(C3CCCC3)c3nc(NCc4ccccc4)ncc23)C1 (stereo not drawn)	enzyme activity	inhibitor	FRET	0.1 µM	inhibition	0%
Oc1cccc(-c2nc(N3CCOCC3)c3oc4ncccc4c3n2)c1	enzyme activity	inhibitor		10 µM	remaining activity	119%
COc1cc2ncnc(Nc3ccc(Oc4ccccc4)cc3C)c2cc1OC	enzyme activity	inhibitor		1 µM	inhibition	0%
CC1=C(C#N)C(c2ccc3c(c2)c(NC(=O)c2ccccc2C)nn3C)C(C#N)=C(C)N1	cell-free assay		competition with immobilised ligand	1 µM	remaining binding	7.5%
COc1cc2nccc(Oc3ccc(NC(=O)c4c5n(n(-c6ccc(F)cc6)c4=O)CCCC5)cc3)c2cc1OC	enzyme activity	inhibitor		0.1 µM	inhibition	-19%
CNCc1ccccc1-c1csc([C@@H](C)Nc2nc(C)nc3cc(OC)c(OC)cc23)c1	cell-free assay		competition with immobilised ligand	1 µM	remaining binding	76%
COc1cc(Nc2cnc(C#N)c(O[C@H](C)CN(C)C)n2)ncc1-c1cnn(C)c1	enzyme activity	inhibitor	radiometric	10 µM	remaining activity	25%
CCC(=O)N[C@H]1CC[C@@H](C(=O)N(C)c2ccc(-c3nc4ccccc4o3)cc2)C1	cell-free assay		competition with immobilised ligand	1 µM	remaining binding	87%
CNc1cccc2cc(C(=O)Nc3ccc(C(=O)O)cc3)c(=O)[nH]c12	enzyme activity	inhibitor		10 µM	inhibition	7.7%
COc1ccc(COc2ccc(Cc3cnc(N)nc3N)cc2OC)cc1	cell-free assay			0.5 µM	remaining signal	110%
FC(F)(F)Oc1cccc(-c2cnc3ccc(-c4ccncc4)nn23)c1	enzyme activity	inhibitor	radiometric	5 µM	activity vs control	10%
